Assay outcomes deposited in PubChem BioAssay by several laboratories.
Calb FLC – affects C. albicans growth with fluconazole | 0.57% of 300,000 active | AID 1979 | C. albicans CaCi-2 (fluconazole-resistant clinical isolate) + fluconazole, Alamar Blue growth, 48 h | growth inhibition, % (concentration not given with the values);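 active means growth inhibition above about 58% in most replicates, limit read from the data, passing the limit was not always enough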;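 further: all wells also contain fluconazole at 8 µg/ml as a sub-toxic cotreatment; 0% = median of DMSO wells and 100% = median of geldanamycin control wells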
sPLA2-III inh – Blocks human group III sPLA2 activity. Q9NZ20. QFRET BODIPY PC-A2 liposome hydrolysis, fluorescence. inhibition, % at 12.2 µM. 0.56% of 370,000 active. AID 743126;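 active means inhibition above mean plus 3 SD of compounds lying within the high and low control bounds, cut at about 19% in these data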;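 further: 0% = median of test compound wells and 100% = no enzyme DMSO wells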
ASAP1 GAP inh – blocks human ASAP1-stimulated Arf1 GTP hydrolysis; GDP FP detection; 0.19% of 360,000 active; inhibition, % at 16.5 µM; in the data active means inhibition above about 25%;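 further: 0% = vehicle with enzyme and substrate and 100% = no enzyme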
Target sequence (Q9ULH1 325-724 limits assumed): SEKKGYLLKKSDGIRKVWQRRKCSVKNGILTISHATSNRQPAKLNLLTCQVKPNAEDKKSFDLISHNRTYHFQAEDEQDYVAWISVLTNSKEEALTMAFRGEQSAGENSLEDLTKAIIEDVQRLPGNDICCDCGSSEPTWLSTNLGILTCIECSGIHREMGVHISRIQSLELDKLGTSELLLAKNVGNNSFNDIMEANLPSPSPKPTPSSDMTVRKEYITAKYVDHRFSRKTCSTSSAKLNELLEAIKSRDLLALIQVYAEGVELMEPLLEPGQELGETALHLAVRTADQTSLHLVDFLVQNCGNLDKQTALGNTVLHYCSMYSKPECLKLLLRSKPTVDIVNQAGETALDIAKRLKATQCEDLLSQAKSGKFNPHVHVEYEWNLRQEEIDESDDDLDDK
SKKanGAS inh – SKKanGAS growth inhibition | S. pyogenes SKKanGAS, kanamycin growth, BacTiter-Glo, 6 h | inhibition, % at 7.5 µM | 1.3% of 300,000 active | AID 1662;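 active means mean replicate score, as percent of positive control median, at least 50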;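 further: strain carries kanamycin resistance gene driven by streptokinase promoter and grows in 40 µg/ml kanamycin; loss of luminescence reflects streptokinase promoter inhibition or plain growth inhibition; 0% = median of DMSO wells and 100% = positive control at its reference dose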
ARFGAP1 inhibitor – inhibitors of rat ARFGAP1; AID 651572; Arfgap1-stimulated ARF1 GTP hydrolysis, GDP FP detection; inhibition, % at 16.5 µM; 0.26% of 360,000 active;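 active means inhibition above a per-plate limit, mean inhibition of low control wells plus 3 SD, cut at about 25% in these data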;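 further: 0% = DMSO wells with enzyme and 100% = wells lacking Arfgap1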
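System: truncated rat Arfgap1 GAP domain / Medium: HEPES-based buffer, pH 7.5 / Also added: N-terminally truncated human ARF1-GTP substrate / Incubation: enzyme reaction 120 min at 25 °C after 20 min preincubation / Measured by: FP of antibody-bound GDP Alexa 633 tracer, ex 620/em 688 nm / Replicates: singlicate, each compound tested once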
An asterisk follows results filed as active; nt = no result given. Rows were chosen to be rich in hits. Some 2.3% of all compounds tested hit in one or more screens of this group.

SMILES	Calb FLC	sPLA2-III inh	ASAP1 GAP inh	SKKanGAS inh	ARFGAP1 inhibitor
c1ccc(C2C3=C(Nc4ncnn42)c2ccccc2CCC3)cc1 (centres undefined)	-2	0	5	3	-5
O=C(OCC#CCSc1nnc(-c2ccccc2F)o1)c1ccc(F)cc1	nt	-11	nt	nt	nt
CCOc1ccc(C(=O)NC(=S)Nc2cccc(NC(=O)c3ccco3)c2)cc1[N+](=O)[O-]	19	0	4	65*	17
COCCCNc1ccn2nc(-c3ccccc3)cc2n1	nt	-7	7	nt	10
Cc1nc(Nc2nc(-c3ccccc3)cc(=O)[nH]2)nc2ccccc12	3	3	4	82*	0
CCCCC(=O)O[C@H]1CC[C@H]2[C@@H]3CCc4cc(O)ccc4[C@H]3CC[C@]12C	-5	-1	1	89*	10
CN1CCC(OC(=O)COc2ccccc2)CC1	-6	-5	0	-16	-2
CCCCNC(=O)C[C@H]1C[C@@]2(C(=O)OC)C(=C[C@H](C(C)(C)C)O[C@@H]2C)N(Cc2ccc(Cl)cc2Cl)C1=O	nt	-10	nt	nt	nt
CCOCC(=O)NC(=O)N1C[C@H]2CON(C)[C@H]2C[C@H]1c1ccc(OC)cc1	nt	11	nt	nt	nt
CSc1ccccc1-c1n[nH]c(=S)o1	8	10	-10	56*	-14
O=C(NC1CCCCN(Cc2ccc(Cl)cc2)C1=O)c1cc(-c2ccccc2)no1 (centres undefined)	nt	0	nt	nt	nt
N#Cc1ccc2c(c1)NC(=O)C1CCCN21 (centres undefined)	-3	2	9	2	4
c1cnc(SCCOc2ccc3c(c2)CCC3)nc1	101*	-6	-1	7	3
c1ccc(N/N=C(\Cc2ncc[nH]2)c2ccccc2)cc1	114*	4	-6	0	9
CCCS(=O)(=O)c1nnnn1-c1cccc(OC)c1	82*	nt	nt	-6	nt
Nc1nc2c(ncn2[C@@H]2O[C@H](C(=O)NCCc3c[nH]c4ccccc34)[C@@H](O)[C@H]2O)c(=O)[nH]1	nt	9	-5	nt	-2
COc1cccc(Nc2nc(C(N)CC(C)C)cs2)n1 (centres undefined)	nt	-1	8	nt	5
O=C(N/N=C/c1cc([N+](=O)[O-])ccc1O)c1cccc2cc[nH]c12	-4	-2	-13	89*	15
CC(C)CC(=O)NC(=S)NNC(=O)c1ccc([N+](=O)[O-])cc1	28	19	-10	20	-1
Cc1cccc(Nc2nc(N)c([N+](=O)[O-])c(NCc3ccco3)n2)c1	20	-32	-1	4	3
COc1cc(Br)cc(/C=N/NC(=O)Cc2ccc(C(F)(F)F)cc2[N+](=O)[O-])c1O	11	-38	-6	98*	5
Oc1nc(Nc2ccc(F)cc2)sc1/C=C1\C=Nc2ccccc21	0	-41	3	55*	6
Cc1ccc(C(=O)N2CCCC2)cc1S(=O)(=O)N1CCOCC1	-7	6	-3	-8	2
O=C(Cc1cccs1)N/N=C/c1ccco1	-10	-6	-1	77*	1
COc1cc(N2CCC(O)CC2)ccc1Nc1cc(Nc2ccccc2S(=O)(=O)C(C)C)c2cc[nH]c2n1	nt	15	9	nt	8
SMILES	Calb FLC	sPLA2-III inh	ASAP1 GAP inh	SKKanGAS inh	ARFGAP1 inhibitor
COc1ccc(Cc2[nH]n3c(=O)c(Cl)c(C)nc3c2-c2ccccc2)cc1	-7	-1	-14	122*	2
Cc1ccc(-c2nn(-c3ccccc3)cc2/C=N/NC(=O)CSc2nnc(C)n2-c2ccccc2)cc1	-8	-7	7	54*	8
O=c1cc(N=Nc2ccc(Cl)cc2)[nH]c(=O)[nH]1	19	6	1	97*	8
COC(=O)C1=C(C)N(Cc2ccccc2C(F)(F)F)C(=NCc2cccc(C(F)(F)F)c2)NC1c1ccc(C(F)(F)F)cc1 (centres undefined)	nt	11	6	nt	3
COc1ccc(C=C2C(=O)OC(C)(C)OC2=O)cc1OC	-13	6	4	-1	-4
O=C(O)/C=C/c1ccc(S(=O)(=O)Nc2ccc(C(=O)NCC(=O)O)cc2)cc1	50*	4	6	-2	-1
CN(C)C(=O)/C(=C/c1cn(-c2ccccc2)nc1-c1cccc([N+](=O)[O-])c1)NC(=O)c1ccccc1	-2	3	-15	8	-2
CC(C)C(NS(=O)(=O)c1cccc2nsnc12)C(=O)NC1CCCCC1 (centres undefined)	5	4	-18	1	0
